Assay results published in article PMC6482957 (Nature structural & molecular biology, 2018).
Where a chain is given by its changes, count along the chain named. In names and notes the source's numbering stands.

Legend:
[1] = tested on: p300-ZZ; test: 1H,15N HSQC NMR titration, p300-ZZ; assay type: binding, human
Method in brief: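 Human p300 ZZ (aa 1663–1713) carried an N-terminal His-tag and was expressed in BL21(DE3) RIL in M9 with 15NH4Cl and 0.05 mM ZnCl2. Induction was 0.2 mM IPTG, overnight at 18 °C. Protein was Ni-NTA purified and the tag cleaved. 0.1 mM sample in 20 mM Tris-HCl pH 7.0, 100 mM NaCl, 5 mM DTT, 8% D2O. Unlabeled HAT domain (1:2) was added first, then H3 peptide; chemical shift changes were monitored at 298K.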

[2] = tested on: BD-RING-PHD (BRP) region of p300; test: 1H,15N HSQC NMR titration, p300 BD-RING-PHD; assay type: binding, human; details: 15N-labeled BD-RING-PHD, 298K, pH 7.0
[3] = molecular target: T1, p300 HAT-ZZ domain (aa 1287–1713, Y1467F) (human, UniProt Q09472 1287-1713, Y1467F); test: NMR titration
T1 sequence: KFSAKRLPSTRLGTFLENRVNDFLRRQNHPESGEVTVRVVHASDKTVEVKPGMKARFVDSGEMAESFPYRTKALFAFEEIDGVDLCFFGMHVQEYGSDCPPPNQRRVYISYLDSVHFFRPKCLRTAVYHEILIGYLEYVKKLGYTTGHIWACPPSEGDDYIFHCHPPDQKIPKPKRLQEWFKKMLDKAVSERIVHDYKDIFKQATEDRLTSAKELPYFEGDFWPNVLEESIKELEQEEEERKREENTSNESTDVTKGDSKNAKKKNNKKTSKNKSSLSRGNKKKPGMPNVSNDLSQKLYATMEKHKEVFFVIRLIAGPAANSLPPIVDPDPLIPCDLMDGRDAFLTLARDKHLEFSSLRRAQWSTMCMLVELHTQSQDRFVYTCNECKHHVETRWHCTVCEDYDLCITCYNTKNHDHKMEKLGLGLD

[4] = tested on: chromatin of H1299 cells (FLAG, H3K18ac, H3K27ac); test: ChIP-seq / ChIP-qPCR in H1299 stable cells; assay type: cell-based, human; details: for Chromatin binding / H3K18ac and H3K27ac occupancies: ChIP-seq, H1299
Method in brief: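 H1299 cells (RPMI, 10% FBS) were lentivirally transduced with FLAG-p300-BRPHZT (wild type or mutant) and blasticidin-selected for 4–6 days. Cells were crosslinked with 1% formaldehyde for 10 min, quenched with 125 mM glycine, and nuclei were lysed in 1% SDS buffer and sonicated. Chromatin was immunoprecipitated overnight at 4 °C with 2–4 μg antibody, washed in low-salt, high-salt and LiCl buffers, and reverse-crosslinked. DNA went to SYBR qPCR (IgG or H3 normalization, two negative-control loci) or sequencing.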

[5] = tested on: chromatin in H1299 cells; test: Chromatin association of FLAG-p300BRPHZT; assay type: cell-based, human; details: H1299 stable cells, ChIP-western and salt fractionation
Method in brief: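 H1299 cells stably expressing FLAG-p300-BRPHZT variants were used. For protein-ChIP, cells were formaldehyde-crosslinked and nuclear lysates sonicated, then pulled down overnight at 4 °C on anti-FLAG M2 agarose. Beads were washed in low-salt, high-salt and LiCl buffers, and bound protein was read by western blot. For salt fractionation, cells were swollen in hypotonic HEPES buffer and nuclei isolated, then nuclei were extracted 30 min at 4 °C in glycerol wash buffer with 75 mM NaCl and the supernatant collected.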

[6] = tested on: histone acetylation in H1299 cells; test: Histone acetylation levels in H1299 stable cells; assay type: cell-based, human; details: n = 3; for H3K4, H3K9 and H4 acetylation / Increase of H3K18 and H3K27 acetylation: p300-BRPHZT
[7] = molecular target: T2, human p300 ZZ domain (aa 1663–1713) (human, UniProt Q09472 1663-1713); test: NMR titration
T2 sequence: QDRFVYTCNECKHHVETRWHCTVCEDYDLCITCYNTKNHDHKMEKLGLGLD

H4_1–9(Ser1): H4_1–9(Ser1) (SGRGKGGKG)
Binding to p300-ZZ ([1]; authors' conclusion from NMR titration): almost negligible binding

B1: HAT-ZZ: HAT-ZZ domain (aa 1287–1713, Y1467F) (protein)
chain: T1 sequence
modifications: left off: His-tag, N-terminal, cleaved
Interaction with BD-RING-PHD [2]: weakened

B2: p300 BD-RING-PHD region (aa 1047–1278) (domain or fragment)
chain: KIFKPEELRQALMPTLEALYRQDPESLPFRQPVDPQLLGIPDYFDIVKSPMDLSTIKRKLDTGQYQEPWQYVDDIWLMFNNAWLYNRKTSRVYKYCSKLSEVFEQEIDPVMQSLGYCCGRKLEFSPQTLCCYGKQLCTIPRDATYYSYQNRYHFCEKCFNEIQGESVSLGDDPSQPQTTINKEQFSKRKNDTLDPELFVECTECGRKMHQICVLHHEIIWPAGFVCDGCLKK
binding result [3]: binds

B3: HAT domain: p300 HAT domain (aa 1287–1663, Y1467F) (protein)
chain: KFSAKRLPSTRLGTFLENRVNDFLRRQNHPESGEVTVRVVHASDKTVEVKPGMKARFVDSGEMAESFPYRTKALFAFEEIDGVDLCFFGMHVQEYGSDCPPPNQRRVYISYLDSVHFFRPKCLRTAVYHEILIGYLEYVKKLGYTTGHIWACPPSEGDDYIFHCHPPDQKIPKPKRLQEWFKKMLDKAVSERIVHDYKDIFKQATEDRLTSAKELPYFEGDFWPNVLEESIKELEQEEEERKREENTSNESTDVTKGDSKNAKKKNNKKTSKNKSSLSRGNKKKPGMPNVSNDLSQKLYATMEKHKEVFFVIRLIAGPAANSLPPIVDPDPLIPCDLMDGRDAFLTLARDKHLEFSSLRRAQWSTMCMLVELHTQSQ
modifications: left off: His-tag, N-terminal, cleaved
Interaction with BD-RING-PHD [2]: rapid disappearance of resonances | Resonance perturbations in p300-ZZ in presence of HAT domain ([1]; HSQC, 298K, pH 7.0, HAT (1:2 molar ratio) added first, then peptide): very small changes in ZZ | Interaction between isolated HAT and ZZ domains ([1]; HSQC, p300-ZZ with unlabeled HAT (1:2 molar ratio)): interact only weakly

B4: N1671A: p300 BRPHZT loss-of-function mutation of ZZ (protein)
chain: TQSSPAPGQSKKKIFKPEELRQALMPTLEALYRQDPESLPFRQPVDPQLLGIPDYFDIVKSPMDLSTIKRKLDTGQYQEPWQYVDDIWLMFNNAWLYNRKTSRVYKYCSKLSEVFEQEIDPVMQSLGYCCGRKLEFSPQTLCCYGKQLCTIPRDATYYSYQNRYHFCEKCFNEIQGESVSLGDDPSQPQTTINKEQFSKRKNDTLDPELFVECTECGRKMHQICVLHHEIIWPAGFVCDGCLKKSARTRKENKFSAKRLPSTRLGTFLENRVNDFLRRQNHPESGEVTVRVVHASDKTVEVKPGMKARFVDSGEMAESFPYRTKALFAFEEIDGVDLCFFGMHVQEYGSDCPPPNQRRVYISYLDSVHFFRPKCLRTAVYHEILIGYLEYVKKLGYTTGHIWACPPSEGDDYIFHCHPPDQKIPKPKRLQEWYKKMLDKAVSERIVHDYKDIFKQATEDRLTSAKELPYFEGDFWPNVLEESIKELEQEEEERKREENTSNESTDVTKGDSKNAKKKNNKKTSKNKSSLSRGNKKKPGMPNVSNDLSQKLYATMEKHKEVFFVIRLIAGPAANSLPPIVDPDPLIPCDLMDGRDAFLTLARDKHLEFSSLRRAQWSTMCMLVELHTQSQDRFVYTCAECKHHVETRWHCTVCEDYDLCITCYNTKNHDHKMEKLGLGLDDESNNQQAAATQSPGDSRRLSIQRCIQSLVHACQCRNANCSLPSCQKMKRVVQHTKGCKRKTNGGCPICKQLIALCCYHAKHCQENKCPVPFCLNIKQKLRQQQLQHRLQQAQMLRR
modifications: left off: FLAG, end not stated, kept
Chromatin binding [4]: incapable of gaining the chromatin binding | H3K18ac and H3K27ac occupancies [4]: no increase | Association of p300 BRPHZT with chromatin [5]: substantially reduced | H3K4, H3K9 and H4 acetylation [6]: without affecting | Increase of H3K18 and H3K27 acetylation [6]: greatly attenuated

B5: D1690A (protein)
chain: B4 chain with A637N, D656A
modifications: left off: FLAG, end not stated, kept
Chromatin binding [4]: incapable of gaining the chromatin binding | H3K18ac and H3K27ac occupancies [4]: no increase | Association of p300 BRPHZT with chromatin [5]: substantially reduced | H3K4, H3K9 and H4 acetylation [6]: without affecting | Increase of H3K18 and H3K27 acetylation [6]: greatly attenuated

B6: N1132A: p300 BRPHZT BD mutation that abrogates acetyllysine binding (protein)
chain: B4 chain with N98A, A637N
modifications: left off: FLAG, end not stated, kept
p300-BRPHZT occupancy and H3K18ac and H3K27ac levels at target gene regions ([4]; ChIP-qPCR, H1299, n = 3): decrease | Association of p300 BRPHZT with chromatin [5]: substantially reduced

B7: WT p300-BRPHZT: p300 BD-RING-PHD-HAT-ZZ-TAZ2 region (BRPHZT, amino acids 1035–1830) (protein)
chain: B4 chain with A637N
modifications: left off: FLAG, end not stated, kept
H3K18ac and H3K27ac occupancies [4]: evident increase | Number of p300-BRPHZT binding sites (FLAG ChIP-seq) ([4]; M2 Flag antibody, H1299, MACS p ≤1e−8): 679 | Global levels of acetylation at all sites tested ([6]; whole cell extract): increased

B8: H3A1V1–6 (peptide)
peptide: VRTKQT
fold reduction in binding against the peptide with Ala1 [7]: ~3 fold
